An excerpt weighted towards active compounds, which were near 0.79% of everything screened.
mIAP act: mouse IAP activation | muIAP, CDP-Star luminescence, 30 min; active compounds read high; 1 = vehicle-only enzyme signal, 0 = enzyme-free wells | activation factor at 10 µM | 330,000 compounds, 0.24% hits | AID 2805;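 active means activation factor of at least 2 at 20 µM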
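System: Mouse IAP enzyme | Also added: CDP-Star substrate | Dosing: Compounds dispensed in DMSO | Schedule: 30 min enzyme-substrate-compound incubation at room temperature | Technique: Chemiluminescence readout | Control set: DMSO-only wells and no-enzyme negative control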
bIAP inhibitor: blocks bovine intestinal alkaline phosphatase activity; purified bovine IAP, CDP-star luminescence, 30 min; 190,000 tested, under 10 active; inhibition, % at 20 µM;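 active means over 50% inhibition of intestinal alkaline phosphatase at 20 µM in the single-dose screen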
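System: Purified bovine intestinal alkaline phosphatase (IAP) enzyme | Input: IAP diluted 1/65,000,000 in the well | Also added: CDP-star chemiluminescent phosphatase substrate, 30 µM final | Dosing: 20 µM single dose | Times: Enzyme reaction for 30 min at room temperature | Detection: Luminescence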
bIAP act: increases bovine intestinal alkaline phosphatase activity | 200,000 compounds, 0.17% hits | purified bovine IAP, CDP-star luminescence, 30 min; active compounds read high; fold of DMSO-control signal, blank-subtracted | activation factor at 20 µM | AID 1016;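 active means activation factor of 2 or more at 20 µM, a signal rise over negative controls twice the positive control's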
hIAP activ: human IAP activation; P09923; purified human IAP, CDP-Star luminescence, 30 min; active compounds read high; 1 = vehicle-only enzyme, 0 = enzyme-free background; activation factor at 10 µM; 330,000 compounds, 0.16% hits; AID 2524;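 active means activation factor of the enzyme at least 2-fold when tested at 20 µM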
Target sequence (P09923 whole entry, looked up): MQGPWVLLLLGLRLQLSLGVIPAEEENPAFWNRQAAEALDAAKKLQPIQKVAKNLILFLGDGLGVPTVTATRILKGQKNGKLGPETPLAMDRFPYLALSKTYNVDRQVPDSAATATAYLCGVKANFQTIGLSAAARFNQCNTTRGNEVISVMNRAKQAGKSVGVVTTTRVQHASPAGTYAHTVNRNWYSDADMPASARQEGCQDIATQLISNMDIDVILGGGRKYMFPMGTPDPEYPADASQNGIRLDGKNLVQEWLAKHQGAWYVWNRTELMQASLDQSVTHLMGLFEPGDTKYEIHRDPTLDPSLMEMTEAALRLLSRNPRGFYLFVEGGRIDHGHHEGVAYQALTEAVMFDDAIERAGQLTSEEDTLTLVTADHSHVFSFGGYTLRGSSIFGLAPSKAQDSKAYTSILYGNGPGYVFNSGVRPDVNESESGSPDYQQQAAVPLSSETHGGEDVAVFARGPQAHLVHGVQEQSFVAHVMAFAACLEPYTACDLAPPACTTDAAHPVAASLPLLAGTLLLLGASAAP
mIAP block: mouse IAP inhibition; 330,000 compounds, 0.2% hits; purified mouse IAP, CDP-Star luminescence, 30 min; inhibition, % at 10 µM;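 active means inhibition of at least 40% at 10 µM in the primary screen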;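 further: plate controls were DMSO with enzyme for no effect and no enzyme wells for full effect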
hIAP inh: human IAP inhibition. P09923. purified IAP, CDP-Star luminescence, 30 min. 330,000 compounds, 0.12% hits. inhibition, % at 10 µM;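 active means inhibition reaching a set limit with compound at 10 µM in the primary screen, cut at about 35% in these data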;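 further: plate controls were DMSO wells with enzyme for no effect and no-enzyme buffer wells for full effect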
mIAP inh confirm: mouse IAP inhibition confirmation. shares compounds with mIAP block. purified mouse IAP, CDP-Star luminescence, 30 min. inhibition, % at 10 µM. 11,000 compounds, 4.7% hits;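 active means inhibition of at least 40% at 10 µM in either of the two replicates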;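 further: plate controls were DMSO wells with enzyme for no effect and buffer wells lacking enzyme for full effect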
Active calls of the source: *; i = inactive; / = not tested or not shown.

SMILES	mIAP act	bIAP inhibitor	bIAP act	hIAP activ	mIAP block	hIAP inh	mIAP inh confirm
CCCCOc1ccc(CSCCNC(=S)Nc2ccccc2)cc1	1.8	2	1	1.1	-84	-11	/
O=C1CC(c2ccc(O)c(O)c2)Oc2c1ccc(O)c2O (stereo unspecified)	0.22	/	/	0.72	78*	28	81*
COCCNC(=O)C(c1ccc(C)cc1)N(Cc1cccs1)C(=O)CCC(=O)Nc1ccccn1 (stereo unspecified)	0.96	/	/	1.1	4	-11	/
O=C(COC(=O)COc1ccccc1)Nc1ncc([N+](=O)[O-])s1	0.37	/	/	1.3	63*	-28	69*
CCN(CC)S(=O)(=O)c1ccc(N2CCN(C)CC2)c(NC(=O)CSCC(=O)Nc2cccc(C)c2)c1	1	/	/	1.1	0	-8	/
O=C(Cc1nnc(NC(=O)c2ccccc2)s1)N/N=C\c1ccc(O)c(O)c1	0.27	/	/	1.1	73*	-6	79*
O=C(CCNS(=O)(=O)c1ccc2[nH]c(=O)oc2c1)Nc1ccccc1	0.59	/	/	0.98	41*	2	54*
O=C(Nc1cccc(-c2cccc(Cl)c2)c1)C1CCN(Cc2ccccn2)CC1	2	/	/	1.5	-98	-50	/
Cc1cc(O)c(-c2cc(C(=O)NCc3ccc4c(c3)OCO4)[nH]n2)cc1C	1.3	-56	1.6	0.86	-29	14	/
NC(=S)N/N=C/c1ccc(C23CC4CC(CC(C4)C2)C3)cc1	0.8	/	/	0.96	20	4	/
CCCCn1c(N)c(N(C)C(=O)c2ccccc2Oc2ccccc2)c(=O)[nH]c1=O	0.98	/	/	1	2	-4	/
Cc1ccc(CN(C)C(=O)CSc2nnc3n2CCCCC3)c(C)c1	0.94	/	/	0.94	6	6	/
COc1ccccc1C(CC(=O)Nc1ccc(Cl)cc1)c1ccc(OC(C)C)cc1 (stereo unspecified)	3.7*	/	0.4	1.3	-268	-28	-91
O=C(Nc1nc2ccccc2s1)c1cnccn1	0.97	-4	1	1.2	3	-24	/
Cc1cccc(N2CSC3=C(C#N)C(c4ccc(C)o4)CC(=O)N3C2)c1 (stereo unspecified)	0.42	-1	1	1.1	58*	-5	63*
O=C(/C=C/c1ccc(O)c(O)c1)OC(Cc1ccc(O)c(O)c1)C(=O)O (stereo unspecified)	0.23	/	/	0.69	77*	31	78*
COc1cccc(-c2nc(C(=O)NCC3CCCO3)cc3c2[nH]c2ccccc23)c1 (stereo unspecified)	1	/	/	0.86	-1	14	/
COc1ccc(S(=O)(=O)N2CCC3(CC2)OCCN3S(=O)(=O)c2cccs2)cc1OC	0.94	/	/	0.96	6	4	/
Cc1ccc(-n2nnnc2SCC(=O)Nc2ccc(N3CCN(C)CC3)cc2)c(C)c1	0.99	/	/	0.97	1	3	/
CCCn1c(N)c(N(CCOC)C(=O)Cc2ccc(S(=O)(=O)N3CCOCC3)s2)c(=O)[nH]c1=O	1	/	/	0.97	-1	2	/
COc1ccc(S(=O)(=O)Nc2cc(Sc3ncn[nH]3)c(O)cc2C)cc1	0.64	/	/	1	36	-4	/
CCCCNC(=O)Oc1c(Br)cc2sc(=O)oc2c1Br	0.22	/	/	1.1	78*	-12	81*
O=C(O)c1ccc(NS(=O)(=O)c2ccc3c(c2)C2C=CCC2C(c2ccccc2F)N3)cc1 (stereo unspecified)	0.94	11	0.9	0.93	6	7	/
CCOc1ccccc1CNC(=O)CCNS(=O)(=O)c1ccc2[nH]c(=O)oc2c1	0.39	/	/	0.82	61*	18	77*
NC(=O)c1sc2nc(-c3ccco3)ccc2c1N	0.56	6	0.9	1.1	44*	-5	52*
SMILES	mIAP act	bIAP inhibitor	bIAP act	hIAP activ	mIAP block	hIAP inh	mIAP inh confirm
Cc1nonc1C(=O)N/N=C/c1ccc([N+](=O)[O-])o1	0.53	-28	1.3	1.2	47*	-17	60*
O=C(O)CC(NNC(=O)c1ccccc1)C(=O)Nc1ccc([N+](=O)[O-])cc1 (stereo unspecified)	1	/	/	1	-1	-1	/
O=C(N/N=C/c1ccc([N+](=O)[O-])o1)c1ccccc1NS(=O)(=O)c1cccs1	0.47	/	/	1.2	53*	-17	62*
Cc1cccc(Nc2nc(-c3ccc(O)c(O)c3)cs2)n1	0.67	/	/	0.81	33	20	/
COc1ccc(CN2C3CCCC2CC(NC(=O)Nc2ccccc2)C3)cc1 (stereo unspecified)	5.3*	9	0.9	0.82	-426	18	-365
Cn1c(=O)c2c(nc(N/N=C/c3cccs3)n2C)n(C)c1=O	1	/	/	1.1	-4	-15	/
CN(c1ccccc1)S(=O)(=O)c1ccc(NC(=O)c2nc(S(C)(=O)=O)ncc2Cl)cc1	0.92	/	/	1.1	8	-10	/
O=C(CSc1nc2nn(-c3ccccc3)c(=O)c-2c2n1CCCCC2)c1ccc(O)c(O)c1	0.24	/	/	0.76	76*	24	81*
CCOc1ccc(CNC(=O)C2CCN(c3nnc(C)c4c(C)n(-c5ccc(C)cc5)nc34)CC2)cc1	0.86	/	/	1.5	14	-47	/
CCn1cc(CN2CCC(C(=O)Nc3cccc(-c4cccc(F)c4)c3)CC2)cn1	2*	/	/	1	-104	-3	-166
O=c1c(-c2c(O)cc(O)c3c(=O)cc(-c4ccc(O)cc4)oc23)c(-c2ccc(O)cc2)oc2cc(O)cc(O)c12	0.41	/	/	0.91	59*	9	65*
CC(=O)NN1C(=O)/C(=C/c2ccc(Br)o2)SC1=S	0.33	17	0.8	1	67*	-3	75*
COc1ccc(Cc2nnc(NC(=O)CS(=O)(=O)c3ccccc3)s2)cc1OC	1	/	/	1.2	-4	-20	/
N=C1/C(=C\c2coc3ccc(O)cc3c2=O)C(=O)N=C2SC=CN12	0.41	/	/	1.1	59*	-7	64*
Cc1nn(Cc2ccc(Cl)c(Cl)c2)c(C)c1NC(=O)c1cn(-c2ccccc2)nc1-c1ccccc1	2.9*	0	1	1.2	-193	-20	-162
NC(=O)CC1Nc2cccc3cccc(c23)NC1=O (stereo unspecified)	0.59	5	0.9	1.2	41*	-17	50*
C#CCOCCOCCOCCNc1nc(N2CCN(C(=O)CCCCCCCCCCNC(=O)[C@@H](CCSC)n3cc(CCO)nn3)CC2)nc(N2CCN(C(=O)CCCCCCCCCCNC(=O)[C@H](CCCN=C(N)N)n3cc(C[C@@H](C)CC)nn3)CC2)n1	7.7*	/	/	1.6	i	-58	i
COC(=O)c1c(NC(=O)CSc2nnc(C)c(=O)[nH]2)sc(C)c1C	1	8	0.9	1.3	-2	-26	/
Cc1ccc(NC(=O)C2CC(=O)n3c(nc4ccccc43)N2)cc1 (stereo unspecified)	2	-7	1.1	1.7	-99	-68	/
CC(OC(=O)CCc1c[nH]c2ccccc12)C(=O)c1ccccc1 (stereo unspecified)	0.97	19	0.8	0.97	3	3	/

Assay outcomes: PubChem BioAssay, Sanford-Burnham Center for Chemical Genomics
